From the EternaBench riboswitch data

Test system: MS2 coat protein
Assay: apparent Kd, MS2 coat protein; higher = weaker binding; RNA-MaP array; FMN 200 µM where present
Procedure, shortened: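 On Illumina sequencing-chip clusters, designs were transcribed by stalled E. coli RNA polymerase and titrated with SNAP-549-labelled MS2 coat protein (0.7 or 1.5 nM, doubling to 3 µM), without and then with constant ligand, in 100 mM Tris-HCl pH 7.5, 80 mM KCl, 4 mM MgCl2, BSA, DTT, yeast tRNA and Tween-20. Apparent Kd is the median of filtered per-cluster curve fits to green signal normalised to red-channel RNA signal and control-cluster median Fmax.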

[1] = designed as: OFF switch for flavin mononucleotide, no ligand
[2] = ligand present: flavin mononucleotide, designed as: OFF switch for flavin mononucleotide
[3] = designed as: ON switch for flavin mononucleotide, no ligand
[4] = ligand present: flavin mononucleotide, designed as: ON switch for flavin mononucleotide

Sequence | apparent Kd [1] [nM] | apparent Kd [2] [nM] | apparent Kd [3] [nM] | apparent Kd [4] [nM]
UGUGACAUGAGGAUCACCCAUGUAGAGGAUAUAGAGAUGAUGUUAGAGAAGAAUGUGUAGUAAGACUAGAAGGCUAUGUGUGUA | 32.8 | 28.2 |  | 
CAAUCUCAGAUAGGAUAUAUAGGAUAACUUAAGACCUAACAUGAGGAUCACCCAUGUGAUUAUUCGUAGAAGGAUCAUUGAACU |  |  | 226 | 244
GUAGCAUGCCAAGGAUAUUCAUAUAAUAAGUAAACAUGAGGAUCACCCAUGUAGUGAGAGCCUUGGGAGAAGGUGGGAUGCUAC |  |  | 26.7 | 41.9
CGCACUGAUAGAGGAUAUGUUGUACAUGAGGAUCACCCAUGUGUUUUUGUAUCAAUAUUAGUGAAACAGAAGGCUAUUAGUGCG | 5.65 | 4.65 |  | 
GGGCGACAUGAGGAUCACCCAUGUAACCAAAACGAAGGAUAUGGGCCUGAACGUCCAGGACUAGAAGGUCGGAAAC |  |  | 22 | 18
CGGGCGCCGAAGGGCGAAAGCCCACAUGAGGAUCACCCAUGUAGAAGGAGGGAAGAAACCAAAACCUAGGAUAUACAGGCGCCA | 8.43 | 10.5 |  | 
GGUUGUAAUGUCAGCGAGUGUUAGAGAAGGUACAUGAGGAUCACCCAUGUACGUGAUCUUGCGAGUAAGGAUAUCUGUUAUUCA | 5.2 | 5.5 |  | 
CGCUGGUGACAGCAUCCAUCAAAACAUGAGGAUCACCCAUGUAGAAGGCUGUACGGUUACCGUACAGAGGAUAUACAAUGAUGU | 16 | 27.2 |  | 
GUAUAUAGUGUGAGGAUAUGCUGGUCCUUGGAUCAGCAGAAGGCACAUGAGGAUCACCCAUGUAGUUAAAUAUG | 26.8 | 100 |  | 
GUAGCUACAUGAGGAUCACCCAUGUAGGAUAUCGCUAUUGUAAUCAUGAAACAUGAUUACAAUAGCGAGAAGGACAUGUGCUAC | 20.9 | 25.2 |  | 
GUACUACAUGAGGAUCACCCAUGUCAGGAUAUGUGAAUUUCAUCAAAAGAUGAAAUUCGUAGAAGGGACAGUAC | 22.2 | 29.4 |  | 
CCACGGUAUGUAGGAUAUGCAUAGCAUUGCUAUGCAGAAGGACAUGAGGAUCACCCAUGUAUGUAUUCCAUACUAAUCCCGUGA | 5.96 | 5.3 |  | 
AAUUUACAGCUAGGAUAUACAUGAGGAUCACCCAUGUAAUCAUAUGAUGUUAUCAUUGUAUGAGUGUAGAAGGAGCAAAUAAGA | 7.72 | 6.34 |  | 
UUGGACGUCGGAGGAUAUGUAGGAUAUUCCUACAUGAGGAUCACCCAUGUUGACAUGGAAGAAGGACAGAAGGACGAUGUCCAU |  |  | 352 | 4.83
GGUACCAACACAGGAUAUCCUAUCCUUUGGGUAGGAGAAGGGUGAAACAUGAGGAUCACCCAUGUGGUGCCAGGGCGUGAGCCC |  |  | 1230 | 206
GGGCCCGGAGGAUAUACAAUUUUGGGCCGAAAGGCCCGGGUACAUGAGGAUCACCCAUGUAGAAGGCCGGGUUU | 31.9 | 311 |  | 
GUGUACGGAGGAUAUGUAUGGGCAGGCUGACCUGCAGCUUCACAUGAGGAUCACCCAUGUAGAAGGCUGUGCAC | 12.1 | 24.2 |  | 
ACAUGCAUAGCGAUAUGAUCGAGAGAUCAUGUCGAAAAUUUUAGAAGGACAUGAGGAUCACCCAUGUAGGAUAUGGGAGCAUGA |  |  | 62.6 | 16.3
GUAUCUUACCAAGGAUAUUUAAGAUUUGUGUAGACAUGAGGAUCACCCAUGUGGCCUUAGUCACGGGAGAAGGUGGUUUGAUAC |  |  | 940 | 492
AUUAAUAAGUAGAAGGACGGAGAGUAUGAAGUCGUAGGAUAUACAAUAGACAUGAGGAUCACCCAUGUAUGUUGGGUGUGAAUG | 376 | 254 |  | 
GGGUACAGCGGAGGAUAUCAUGUAAAUACAUGAGGAUCACCCAUGUCGAUGGAGACAUCGGAGAUUGAGAAGGCCGAUGUACCG |  |  | 173 | 9.99
GUCAGCUCGUGAGGAUAUACAUGUGCUGGAUACAGCACUAUUGAGUUCACAUGAGGAUCACCCAUGUAGAAGGCACGAGCUGAU | 15.1 | 28.1 |  | 
CUCGGCGCACAGAAGGAUCGGUACAUGAGGAUCACCCAUGUAAGCAAAGAUAGGAUAUGUGGAGCUUACAGGGAAAUUGAACAA |  |  | 74.6 | 10.8
UAGCCUGUAGGAGUGGAAGCCGGUAGAAGGCAGCAUUGAUGGACCGACAUGAGGAUCACCCAUGUUGAGGAUAUACCGGGCACU | 39.3 | 247 |  | 
CCAUUCAGAGGAUAUGCGCAUAGAUAAGACUUUGUUUCUUAACAUGAGGAUCACCCAUGUAGAAGGCUGUACCC | 24.1 | 21 |  | 
GAUCAGCUUGUGAGGAUAUCCGGGCUUAAAGGCUAGGAGAAGGUACAUGAGGAUCACCCAUGUAGAGUCCUGGG | 73.8 | 111 |  | 
AAAAAACAUGAGGAUCACCCAUGUGAGGAUAUCACUAGUCAGUCCUCAGAGUGAGUACUGAGAAGGCACAUAAA | 86.9 | 54.3 |  | 
ACUAUACGAGGAUAUACUGUCAGGCCUCAGACAUAAAUAAGACAUGAGGAUCACCCAUGUAGAAGGCGUUUACU | 31.3 | 48 |  | 

Sequence | apparent Kd [1] [nM] | apparent Kd [2] [nM] | apparent Kd [3] [nM] | apparent Kd [4] [nM]
CCUAAGGACACAGGAUAUAGCGUGGUGGCUGGGCUCCCACGGCGAGCGGCGCUAGAAGGGUGACCACAUGAGGAUCACCCAUGU |  |  | 538 | 148
AAGAAGUCAGGAUAUGCAUGGCGGGACUUGCGUCGUGGCGUGCAGAAGGGACAUGAGGAUCACCCAUGUGGAGU | 155 | 241 |  | 
UGGUACAUGGGAGGAUAUCCUCACAUGAGGAUCACCCAUGUAAAGAAUUAUAAGCCGAAAGGCAUGGAGAAGGCCCAUGUACCU |  |  | 87.6 | 16.2
CGUUGAUUUAUUGGAUGAUAUGAUGAGGAUAUCAAUAUUUGUUACAUGAGGAUCACCCAUGUUAAUGAGAAGGCAUAAUUAACG |  |  | 8.49 | 7.96
UUAUACGUUGAGGAUAUGCGAAUUAGUAUAGUUGCAGAAGGCGAUACAUGAGGAUCACCCAUGUUUAUGGGCAU | 194 | 341 |  | 
AUGAGUAAAGCAGGAUAUCUAUUGUCUCUGUAACAUGAGGAUCACCCAUGUAGAGAAGGGCUAAUUCUUACUCUUCGGAGUUGA | 10.5 | 10.1 |  | 
GUAUGGAUUACAGGAUAUGUUAGUUUUAAGUGUAUUGGUUAUUACUUAAUUACAGAAGGGUAUUACAUGAGGAUCACCCAUGUA |  |  | 16 | 11.5
UCUACGCGAAUCAAGAUGGAUAGCACAUGAGGAUCACCCAUGUAGGAUAUGCUACACAAAGUGUAGCAGAAGGACAAGCGUAGA | 26.5 | 38.3 |  | 
GGUACUCAAAGAGUACCAAUACGAACAUGAGGAUCACCCAUGUAGGAUAUAAAACCGCCGGAGUAUUAGAAGGACAUGUGCCUA | 11.5 | 10.5 |  | 
UUAUUUAUACAAGGAUAUCAAUUAUAUACACAUCCUACAUGAGGAUCACCCAUGUUUUAUUUUUUUGAGAAGGUGUAUUGUGGG |  |  | 92.3 | 109
ACCUAUUUGGAGAAGGCCAGAAUGAUUAGGCUAAGGCGUGAUCCUGCAUGGAGGAUAUCCAAAACAUGAGGAUCACCCAUGUUC |  |  | 130 | 71.2
GUAGCAUAGUCAGGAUAUUCAUAUAAUAAAUAAACAUGAGGAUCACCCAUGUGGCGAAAGCCUUGGGAGAAGGGACAAUGCUAC |  |  | 1210 | 90.2
CUCGUUAUGUUAGGAUAUGAUGCAUCCCGAUAAUCAGAAGGAACAUGAGGAUCACCCAUGUGACAUUUGGUGAAUACAAGCCAG | 6.79 | 7.96 |  | 
CCUGAGUGUCUAGGAUAUGCAUACCCGAGCUUUGCAGAAGGAGACAUGAGGAUCACCCAUGUGGACUUGGCAGGUCUCGCACCA | 5.91 | 7.59 |  | 
GUGGAGUACGUAGGAUAUGUAGGAUAUUCCUACAUGAGGAUCACCCAUGUUUACAUGGAAGAAGGACAGAAGGACGUGCUCCAG |  |  | 1430 | 14.3
CCGCGCUGUCGAGAGGAUAUGCGGUGAUGGACAUGAGGAUCACCCAUGUUAGCGAUAGCAUUACUGUAGAAGGCUCUACGGCGGC |  |  | 16.6 | 17.3
AAAAAACAUGAGGAUCACCCAUGUCUUCGGACAUGAGGAUAUGUACAGACUUCGGUCUGUACAGAAGGCAUGUCAA |  |  | 166 | 23.2
GCGCUUAUACAGAAGGCCAGAGACAUGAGGAUCACCCAUGUUAGAUGGUGGAGGAUAUGUGUUUUAUUACAGAUAGUUGAGCGC |  |  | 6.38 | 6.13
CGCUACUACCAGAAGGACAUGAGGAUCACCCAUGUAGGAUAUGGGUUACACGUUCCUGUGAAUUGUUACUACGCUACGUAUGCG |  |  | 401 | 21.5
CGGAGACAUGAGGAUCACCCAUGUGAGGAUAUGCAAGCCCGACUGAUCGUUAGCCUAUGUAGAAGGCACGGGUC | 21.3 | 20 |  | 
UCACGGGAUUGAGGAUAUAUAUUAAUUUUUACAAUAGAAGGCAAAUUGUUAGUUUUUUCACUAUACAUGAGGAUCACCCAUGUU | 27.4 | 25.1 |  | 
AAUUAUUAUUGAGGAUAUCGUAUUGAAACAAUACGAGAAGGCGGUAUAAACAUGAGGAUCACCCAUGUGAGCCUGAUGCUUAUG | 28.4 | 58.9 |  | 
UGUCGGAUCAGAGGAUAUUACAUGAGGAUCACCCAUGUAUGAACCAAUAGCUGGAAACAGCAAUGUAAGAAGGCUGCUCCGACA | 11.4 | 160 |  | 
AAUACAAAUAGUCAGGAUAUCAAAAAUAAGACAUGAGGAUCACCCAUGUAAUAAGUAAAAGUAAAUGAGAAGGGACAGGGUGAAA |  |  | 168 | 266
AAUAGUGGAGGAUAUACAUGAGGAUCACCCAUGUAGAAAGGAAGUGUAUAUAUGGCGUGUAGAAGGCCAAAUAA | 36.4 | 34.1 |  | 
GUUACAUGAGGAUCACCCAUGUAUGUGUGGGAGUAAGUGUCUUAGGAUAUCUAUGAUUUAAAUUAAGAGAAGGAAGAUUGUUGU |  |  | 101 | 117
ACUUAUGAAGGAUAUACUAGCGACAUGCACUCAACACACGCACAUGAGGAUCACCCAUGUAGAAGGUCAAACAU | 25.7 | 22.4 |  | 
